Test results reported in PubChem BioAssay AID540281 (Sanford-Burnham Center for Chemical Genomics, 2011).
Several values for one entry are separate records, joined by “and”; a condition that tells them apart may be missing. Equal values may be shown once. The whole screen tested about 2,500 compounds, of which about 1,500 (60%) were called active.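 How the source made its calls: active means inhibition of at least 30% at 20 µM; inactive means the rest.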 So high a share suggests a set chosen from earlier hits. Only a sample is shown. Non-standard residues stand in square brackets, D forms with d. Residues, ends and D or L forms follow the SMILES beside them. ξ: configuration not given here. ξM = CSCCC(N)C(=O)O

Each compound was assayed against Carboxy-terminal domain RNA polymerase II polypeptide A small phosphatase 1 (Homo sapiens) (UniProt Q9GZU7) (assay: Scp-1 phosphatase inhibitors, retest, confirmation, biochemical, colorimetric, single concentration (AID 540281;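 further: plate controls were DMSO with enzyme for no effect and buffer wells lacking enzyme for full effect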)). Details: recombinant SCP-1 catalytic domain, phosphate release, malachite green absorbance; at 20 µM; stronger effect = higher value.
Sequence of Carboxy-terminal domain RNA polymerase II polypeptide A small phosphatase 1 (Homo sapiens) (Q9GZU7 76-261 limits assumed): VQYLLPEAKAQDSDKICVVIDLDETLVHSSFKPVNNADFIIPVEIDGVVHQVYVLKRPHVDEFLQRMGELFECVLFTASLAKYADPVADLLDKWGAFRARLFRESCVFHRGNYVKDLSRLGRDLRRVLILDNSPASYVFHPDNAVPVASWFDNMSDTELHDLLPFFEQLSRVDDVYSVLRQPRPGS
How it was run: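 Assay system: SCP-1 catalytic fragment (residues 76-261). Schedule: 45 min enzyme reaction at room temperature. Medium: Tris acetate pH 5.5 buffer with Mg2+ and detergent. Compound: one dose, 20 µM final, 1.0% DMSO. Reagent: Phospho-17-mer peptide substrate. Detection: absorbance at 630 nm, free phosphate colorimetry.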

| SMILES | inhibition |
| --- | --- |
| COc1cccc2sc(N(CCCN(C)C)C(=O)C(c3ccccc3)c3ccccc3)nc12 | -18.8% (inactive) |
| Cc1cc(/C=C2\SC(=O)N(C)C2=O)c(C)n1-c1cccc(C(=O)O)c1 | 38.7% (active) |
| Nn1cnnc1N/N=C/c1cc([N+](=O)[O-])c(Cl)cc1Cl | 86.2% (active) |
| COc1ccc(Cl)cc1NC(=O)CCS(=O)(=O)c1ccc(Br)cc1 | 62.9% (active) |
| C[C@H](CO)N1C[C@H](C)[C@H](CN(C)C(=O)Nc2ccc(C(F)(F)F)cc2)Oc2c(NC(=O)c3ccncc3)cccc2C1=O | 44.3% (active) |
| CCOc1ccccc1/C=c1\sc2nc(-c3ccco3)nn2c1=O | 61% (active) |
| Cc1c(CCC(=O)O)c(=O)oc2c(C)c(OCc3ccccc3Cl)ccc12 | 58.5% (active) |
| CN(CC(=O)Nc1cccc(F)c1)C(=O)C1CC(=O)N(CCc2ccccc2)C1 (stereo not drawn) | -11.8% (inactive) |
| COc1cccc(NC(C)=[N+](C)CCNS(=O)(=O)c2ccc(Cl)cc2)c1 | 92.4% (active) |
| COc1cc(/C=C/C2=CC(C)(C)NC(=S)N2)cc(OC)c1OC | -11.8% (inactive) |
| Cc1ccc(SCC(=O)NC(=O)NCc2ccco2)c(C)c1 | 73.6% (active) |
| N#Cc1c(-c2cccs2)nc(SCC(=O)c2ccc(Br)cc2)[nH]c1=O | 78.5% (active) |
| Cc1ccc(CN2CCN(c3ccccc3Cl)CC2)o1 | -20% (inactive) |
| CCOc1ccc2nc(N(CCCN(C)C)C(=O)c3ccc(C(=O)c4ccccc4)cc3)sc2c1 | -4.94% (inactive) |
| CCc1ccc(NC(=O)CS(=O)CC(=O)NCCCc2ccccc2)cc1 (stereo not drawn) | 93.8% (active) |
| Cc1ccc(/C=C/C(=O)Nc2ccc([N+](=O)[O-])c(NC(=O)/C=C/c3ccc(C)o3)c2)o1 | 66.7% (active) |
| COc1cc(Cl)cc(C2NC(=O)NC(C)=C2C(=O)NCc2ccccc2)c1O (stereo not drawn) | -19.7% (inactive) and -13.7% (inactive) |
| Cc1ccn2c(=O)nc(SCC(=O)NCc3ccc4c(c3)OCO4)nc2c1 | 57.6% (active) |
| C=CC1C(OC2OC(CO)C(O)C(O)C2O)OC=C(C(=O)OC)C1CC1CC(=O)CC(CC(=O)CCc2ccc(O)cc2)O1 (stereo not drawn) | -13.1% (inactive) |
| O=C(CCNC(=O)c1ccccc1)NN=Cc1ccc(Br)o1 | 45% (active) |
| COC(=O)c1ccccc1NC(=O)C1(S(=O)(=O)c2ccc(Cl)cc2)CC1 | -25% (inactive) |

| SMILES | inhibition |
| --- | --- |
| N/C(=N\OC(=O)N1c2ccccc2Sc2ccccc21)c1ccc(Br)cc1 | 46.1% (active) |
| Cc1ccc(CCCOC(=O)C[N+]2(C)CCCC2)cc1 | 78.5% (active) |
| O=[N+]([O-])c1cc(S(=O)(=O)Nc2cccc(Cl)c2)ccc1N=Nc1c(O)[nH]c2ccccc12 | 8.78% (inactive) |
| COC(=O)c1ccc(-c2c(-c3ccccc3)ncc3cc(OC)c(OC)cc23)cc1 | -1.8% (inactive) |
| CCOC(=O)C1=C(C)c2ccccc2OC1(C)C(=O)OCC (stereo not drawn) | 39.1% (active) |
| O=C(Nc1cccc(F)c1)c1cc(-c2ccco2)nc2ccccc12 | 50.4% (active) |
| CC1CCN(c2ccc(S(=O)(=O)Nc3cc(C(=O)O)cc(C(=O)O)c3)cc2[N+](=O)[O-])CC1 | 51.3% (active) |
| Cc1ccccc1NC(=O)CN1C(=O)N/C(=C\c2cccn2-c2cccc(C(=O)O)c2)C1=O | 82.2% (active) |
| CC(C)c1ccc(NC(=S)NNc2ccc(Cl)c(C(=O)O)c2)cc1 | 4.8% (inactive) |
| Cc1ccc(N=Cc2c(O)n(-c3nccs3)c(=O)c3ccccc23)c(C)c1 | -12.9% (inactive) |
| Cc1c([N+](=O)[O-])c(N)nn1C | 3.58% (inactive) |
| Cc1ccc(NC(=O)c2cc(-c3ccc(C)o3)nc3ccccc23)nc1 | 67.9% (active) |
| CO/N=C(\C(=O)N[C@@H]1C(=O)N2C(C(=O)O)=C(COC(C)=O)CS[C@H]12)c1csc(N)n1 (stereo in doubt) | 43.7% (active) |
| Cc1ccc(C(=O)NNC(=O)c2cc3cc4ccccc4nc3s2)cc1 | 61% (active) |
| Cc1nn(-c2cc(Cl)ccc2N)c(=O)c2ccccc12 | 32.6% (active) |
| Cc1ccc(S(=O)(=O)Nc2nc(C)cc(-n3nc(C)cc3C)n2)cc1 | -2.85% (inactive) |
| C[n+]1ccc(C(=O)NCc2ccccc2)cc1 | 80.1% (active) |
| CN(c1ccccc1)S(=O)(=O)c1ccc(Cl)c(C(=O)OCC(=O)NCc2ccco2)c1 | 56.5% (active) |
| O=C(Nc1cc(S(=O)(=O)N2CCCCC2)ccc1Cl)C1COc2ccccc2O1 (stereo not drawn) | 65.1% (active) |
| COC(=O)CNC(=O)C(CCSC)NC(C)=O (stereo not drawn) (Ac-[ξM]-Gly-OMe) | -12.9% (inactive) |
| CCOC(=O)C1CCCN(C(=O)CN(c2ccc(OC)cc2)S(=O)(=O)c2c(C)noc2C)C1 (stereo not drawn) | -13.6% (inactive) |

| SMILES | inhibition |
| --- | --- |
| O=C(COc1ccc(-n2cnnn2)cc1)Nc1ccccc1Cl | 56.8% (active) |
| O=C1NN(c2ccccc2)C(=O)/C1=C/c1ccc(-c2cccc(C(=O)O)c2)o1 | 72.6% (active) |
| Cc1ccc(NC(=O)COC(=O)C2C3CC4OC(=O)C2C4C3)cc1Cl (stereo not drawn) | -2.24% (inactive) |
| CNS(=O)(=O)c1cccc(C(=O)OCC(=O)N2c3ccccc3NC(=O)C2(C)C)c1 | 48.6% (active) |
| C[N+](C)(C)CCNC(=O)c1cc[n+](Cc2ccccc2)c(/C=N/O)c1 | 83.3% (active) |
| O=C(Cn1nnc(-c2ccc3c(c2)OCO3)n1)NCc1ccco1 | 30.9% (active) |
| COc1ccc(OCC(=O)NNC(=O)c2ccc(-c3ccccc3)cc2)cc1 | 67.5% (active) |
| Cc1ccc(Cc2nnc(SCC(=O)Nc3ccc(C)cc3C)[nH]c2=O)cc1 | 39.7% (active) |
| N#CC1=C(SCc2ccccc2)NC(=O)C(C#N)C12CCCC2 (stereo not drawn) | 9.2% (inactive) |
| COc1ccc(Cc2nnc(NC(=O)Cc3cccs3)s2)cc1 | 77.3% (active) |
| O=C(c1cc2c(s1)CCC2)N1CCN(c2ccccc2)CC1 | 31.4% (active) |
| CCC(=O)Nc1ccccc1N1CCN(S(C)(=O)=O)CC1 | -7.14% (inactive) |
| O=C(Nc1cccc(F)c1)[C@@H]1CCCN1 | 0.82% (inactive) |
| COc1ccc2[nH]c3c(C)c4cc[n+](C)cc4c(C)c3c2c1 | -2.43% (inactive) |
| O=C(COC(=O)c1cnc(Cl)c(Cl)c1)NCc1ccco1 | 44.4% (active) |
| O=C(CN1CCN(c2ccc(Cl)cc2)CC1)c1ccccc1 | -15.3% (inactive) |
| COc1ccc(OC)c(NC(=O)CSc2nc(-c3ccccc3)cc(=O)[nH]2)c1 | -9.58% (inactive) |
| COCCCNc1nc2ccccc2nc1NS(=O)(=O)c1ccc(F)cc1 | -5.57% (inactive) |
| COc1cccc2cc(-c3cc(=O)oc4cc(C)c(O)cc34)oc12 | 57.7% (active) |
| O=C(O)c1ccc(N/N=C/c2ccc3ncccc3c2)cc1 | 39.7% (active) |
| COC(=O)C[n+]1cccc2ccccc21 | 21% (inactive) |
